# Measurements taken from publication PMC12282580 (RSC Advances, 2025).
# Columns and labels:
# [1] = test system: SW620 cells (colon cancer); experiment: Cytotoxicity assay; type: cell-based; details: Homo sapiens, SW-620, 48 h, read-out: Cytotoxicity (IC50) SW620
# SW620 cells = experiment: Morphological changes; type: cell-based, human; details: 5 μM, 24-hour treatment
# Summary of the method: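 SW620 cells exposed to test compound at 5 μM for 24 h, then photographed on an imaging system through 20× or 40× objectives to record morphology.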
# [2] = test system: SW620 human colon cancer cells; experiment: Cell cycle analysis; type: cell-based; details: 5 μM, 24-hour treatment, effect less pronounced for 7d and 11d compared to SAHA
# Summary of the method: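 Controls were untreated cells and vehicle-treated cells (DMSO 0.05%). Data shown as histograms plus bar graphs.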
# [3] = test system: SW620 human colon cancer cells; experiment: Apoptosis assay; type: cell-based; details: 5 μM, 24-hour treatment, early apoptosis levels exceeding those observed with SAHA
# Summary of the method: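 Annexin V-FITC/PI dual staining, with untreated and vehicle (DMSO 0.05%) controls. Data presented as histograms with accompanying bar graphs.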
# [4] = test system: MDA-MB-231 cells (breast cancer); experiment: Cytotoxicity assay; type: cell-based, human; details: read-out: Cytotoxicity (IC50) MDA-MB-231; MDA-MB-231 breast cancer; 48h; MTT
Compound,IC50 [1],also measured
"COc1cccc2c1C(=O)c1c(O)c3c(c(O)c1C2=O)C[C@@](O)(C(=O)CO)C[C@@H]3O[C@H]1C[C@H](N)[C@H](O)[C@H](C)O1 [ADR, adriamycin, reference compound]",0.56 ± 0.1 µM,–
"O=C(NO)c1ccc(Cn2cc(Cn3cnc4ccccc4c3=O)nn2)cc1 [Compound 7a, N-Hydroxy-4-((4-((4-oxoquinazolin-3(4H)-yl)methyl)-1H-1,2,3-triazol-1-yl)methyl)benzamide]",9.21 ± 0.72 µM,–
"Cc1ccc2ncn(Cc3cn(Cc4ccc(C(=O)NO)cc4)nn3)c(=O)c2c1 [Compound 7b, N-Hydroxy-4-((4-((6-methyl-4-oxoquinazolin-3(4H)-yl)methyl)-1H-1,2,3-triazol-1-yl)methyl)benzamide]",43.1 ± 4.55 µM,–
"Cc1ccc2c(=O)n(Cc3cn(Cc4ccc(C(=O)NO)cc4)nn3)cnc2c1 [Compound 7c, N-Hydroxy-4-((4-((7-methyl-4-oxoquinazolin-3(4H)-yl)methyl)-1H-1,2,3-triazol-1-yl)methyl)benzamide]",7.34 ± 0.94 µM,–
"O=C(NO)c1ccc(Cn2cc(Cn3cnc4ccc(Cl)cc4c3=O)nn2)cc1 [Compound 7d, 4-((4-((6-Chloro-4-oxoquinazolin-3(4H)-yl)methyl)-1H-1,2,3-triazol-1-yl)methyl)-N-hydroxybenzamide]",3.64 ± 0.31 µM,Morphological changes (SW620 cells): induced characteristic apoptotic morphological alterations; Cell cycle effect [2]: induced G2/M phase cell cycle arrest; Pro-apoptotic effect [3]: significantly induced early and late apoptosis
"O=C(NO)c1ccc(Cn2cc(Cn3cnc4ccc(F)cc4c3=O)nn2)cc1 [Compound 7e, 4-((4-((6-Fluoro-4-oxoquinazolin-3(4H)-yl)methyl)-1H-1,2,3-triazol-1-yl)methyl)-N-hydroxybenzamide]",5.87 ± 1.55 µM,–
"O=C(NO)c1ccc(Cn2cc(Cn3cnc4cc(F)ccc4c3=O)nn2)cc1 [Compound 7f, 4-((4-((7-Fluoro-4-oxoquinazolin-3(4H)-yl)methyl)-1H-1,2,3-triazol-1-yl)methyl)-N-hydroxybenzamide]",8.23 ± 2.04 µM,–
"O=C(NO)c1ccc(Cn2cc(Cn3cnc4ccc(Br)cc4c3=O)nn2)cc1 [Compound 7g, 4-((4-((6-Bromo-4-oxoquinazolin-3(4H)-yl)methyl)-1H-1,2,3-triazol-1-yl)methyl)-N-hydroxybenzamide]",20.8 ± 5.32 µM,–
"O=C(NO)c1ccc(Cn2cc(Cn3cnc4cc(Br)ccc4c3=O)nn2)cc1 [Compound 7h, 4-((4-((7-Bromo-4-oxoquinazolin-3(4H)-yl)methyl)-1H-1,2,3-triazol-1-yl)methyl)-N-hydroxybenzamide]",3.77 ± 1.87 µM,–
"O=C(NO)c1ccc(Cn2cc(Cn3cnc4ccc(I)cc4c3=O)nn2)cc1 [Compound 7i, N-Hydroxy-4-((4-((6-iodo-4-oxoquinazolin-3(4H)-yl)methyl)-1H-1,2,3-triazol-1-yl)methyl)benzamide]",5.52 ± 1.04 µM,–
"O=C(/C=C/c1ccc(Cn2cc(Cn3cnc4ccccc4c3=O)nn2)cc1)NO [Compound 11a, (E)-N-Hydroxy-3-(4-((4-((4-oxoquinazolin-3(4H)-yl)methyl)-1H-1,2,3-triazol-1-yl)methyl)phenyl)acrylamide]",5.07 ± 2.92 µM,–
"Cc1ccc2ncn(Cc3cn(Cc4ccc(/C=C/C(=O)NO)cc4)nn3)c(=O)c2c1 [Compound 11b, (E)-N-Hydroxy-3-(4-((4-((6-methyl-4-oxoquinazolin-3(4H)-yl)methyl)-1H-1,2,3-triazol-1-yl)methyl)phenyl)acrylamide]",9.82 ± 2.46 µM,–
"Cc1ccc2c(=O)n(Cc3cn(Cc4ccc(/C=C/C(=O)NO)cc4)nn3)cnc2c1 [Compound 11c, (E)-N-Hydroxy-3-(4-((4-((7-methyl-4-oxoquinazolin-3(4H)-yl)methyl)-1H-1,2,3-triazol-1-yl)methyl)phenyl)acrylamide]",11.7 ± 4.39 µM,–
"O=C(/C=C/c1ccc(Cn2cc(Cn3cnc4ccc(Cl)cc4c3=O)nn2)cc1)NO [Compound 11d, (E)-3-(4-((4-((6-Chloro-4-oxoquinazolin-3(4H)-yl)methyl)-1H-1,2,3-triazol-1-yl)methyl)phenyl)-N-hydroxyacrylamide]",3.15 ± 0.33 µM,Morphological changes (SW620 cells): induced characteristic apoptotic morphological alterations; Cell cycle effect [2]: induced G2/M phase cell cycle arrest; Pro-apoptotic effect [3]: significantly induced early and late apoptosis
"O=C(/C=C/c1ccc(Cn2cc(Cn3cnc4ccc(F)cc4c3=O)nn2)cc1)NO [Compound 11e, (E)-3-(4-((4-((6-Fluoro-4-oxoquinazolin-3(4H)-yl)methyl)-1H-1,2,3-triazol-1-yl)methyl)phenyl)-N-hydroxyacrylamide]",4.57 ± 3.54 µM,–
"O=C(/C=C/c1ccc(Cn2cc(Cn3cnc4cc(F)ccc4c3=O)nn2)cc1)NO [Compound 11f, (E)-3-(4-((4-((7-Fluoro-4-oxoquinazolin-3(4H)-yl)methyl)-1H-1,2,3-triazol-1-yl)methyl)phenyl)-N-hydroxyacrylamide]",5.34 ± 0.76 µM,–
"O=C(/C=C/c1ccc(Cn2cc(Cn3cnc4ccc(Br)cc4c3=O)nn2)cc1)NO [Compound 11g, (E)-3-(4-((4-((6-Bromo-4-oxoquinazolin-3(4H)-yl)methyl)-1H-1,2,3-triazol-1-yl)methyl)phenyl)-N-hydroxyacrylamide]",9.16 ± 0.08 µM,IC50 [4]: 9.07 ± 0.42 µM
"O=C(/C=C/c1ccc(Cn2cc(Cn3cnc4cc(Br)ccc4c3=O)nn2)cc1)NO [Compound 11h, (E)-3-(4-((4-((7-Bromo-4-oxoquinazolin-3(4H)-yl)methyl)-1H-1,2,3-triazol-1-yl)methyl)phenyl)-N-hydroxyacrylamide]",5.73 ± 0.76 µM,IC50 [4]: 5.55 ± 0.18 µM
"O=C(/C=C/c1ccc(Cn2cc(Cn3cnc4ccc(I)cc4c3=O)nn2)cc1)NO [Compound 11i, (E)-N-Hydroxy-3-(4-((4-((6-iodo-4-oxoquinazolin-3(4H)-yl)methyl)-1H-1,2,3-triazol-1-yl)methyl)phenyl)acrylamide]",28.5 ± 8.19 µM,–
"O=C(CCCCCCC(=O)Nc1ccccc1)NO [SAHA, suberoylanilide hydroxamic acid, reference compound]",–,Cell cycle effect [2]: induced G2/M phase cell cycle arrest
